Tests used:
Bone [1] = assay: Drug uptake in Sprague-Dawley rat bone at 1.8 uCi, iv administered as bolus dose after 6 hrs; assay type: ADME, organism-based, Bone element; conditions: in vivo
In short: (§1)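 Female Sprague Dawley rats, about 13 weeks old, in five groups of three. Single IV tail-vein bolus of mixed 3H-conjugate (8.90 µCi/rat) and 14C-conjugate (1.77 µCi/rat), total dose 5.0 mg/kg. Vehicle was 10% Poloxamer 188, brought to pH 8.0 with NaHCO3, then diluted with an equal volume of PBS. Groups were killed at 6 h, 1, 7, 14 and 28 days. Tissues and femurs were incinerated in a biological oxidizer. Values are % of administered dose, with skeleton taken as 8% of body weight, averaged over three rats.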

Bone [2] = assay: Drug uptake in Sprague-Dawley rat bone at 1.8 uCi, iv administered as bolus dose after 1 day; assay type: ADME, organism-based, Bone element; conditions: in vivo, 24 h; in short: as §1
Bone [3] = assay: Drug uptake in Sprague-Dawley rat bone at 1.8 uCi, iv administered as bolus dose after 7 days; assay type: ADME, organism-based, Bone element; conditions: in vivo, 168 h; in short: as §1
Bone [4] = assay: Drug uptake in Sprague-Dawley rat bone at 1.8 uCi, iv administered as bolus dose after 14 days; assay type: ADME, organism-based, Bone element; conditions: in vivo, 336 h; in short: as §1
Liver [5] = assay: Drug uptake in Sprague-Dawley rat liver at 1.8 uCi, iv administered as bolus dose after 6 hrs; assay type: ADME, organism-based; conditions: in vivo; in short: as §1
Liver [6] = assay: Drug uptake in Sprague-Dawley rat liver at 1.8 uCi, iv administered as bolus dose after 1 day; assay type: ADME, organism-based; conditions: in vivo, 24 h; in short: as §1
Liver [7] = assay: Drug uptake in Sprague-Dawley rat liver at 1.8 uCi, iv administered as bolus dose after 7 days; assay type: ADME, organism-based; conditions: in vivo, 168 h; in short: as §1
Liver [8] = assay: Drug uptake in Sprague-Dawley rat liver at 1.8 uCi, iv administered as bolus dose after 14 days; assay type: ADME, organism-based; conditions: in vivo, 336 h; in short: as §1
Spleen [9] = assay: Drug uptake in Sprague-Dawley rat spleen at 1.8 uCi, iv administered as bolus dose after 6 hrs; assay type: ADME, organism-based; conditions: in vivo; in short: as §1
Spleen [10] = assay: Drug uptake in Sprague-Dawley rat spleen at 1.8 uCi, iv administered as bolus dose after 1 day; assay type: ADME, organism-based; conditions: in vivo, 24 h; in short: as §1
Spleen [11] = assay: Drug uptake in Sprague-Dawley rat spleen at 1.8 uCi, iv administered as bolus dose after 7 days; assay type: ADME, organism-based; conditions: in vivo, 168 h
In short: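 Female Sprague Dawley rats, about 13 weeks old on arrival, in five groups of three. Single IV tail-vein bolus of mixed [3H]- and [14C]-labelled conjugate (8.90 and 1.77 µCi/rat), total 5.0 mg/kg. Vehicle was 10% Poloxamer 188 adjusted to pH 8.0 with NaHCO3, then diluted with an equal volume of PBS. Groups killed at 6 h, 1, 7, 14 and 28 days. Spleen radioactivity measured by oxidizer incineration and reported as percent of administered dose, averaged over three rats.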

Spleen [12] = assay: Drug uptake in Sprague-Dawley rat spleen at 1.8 uCi, iv administered as bolus dose after 14 days; assay type: ADME, organism-based; conditions: in vivo, 336 h; in short: as §1
Kidney [13] = assay: Drug uptake in Sprague-Dawley rat kidney at 1.8 uCi, iv administered as bolus dose after 6 hrs; assay type: ADME, organism-based; conditions: in vivo; in short: as §1
Kidney [14] = assay: Drug uptake in Sprague-Dawley rat kidney at 1.8 uCi, iv administered as bolus dose after 1 day; assay type: ADME, organism-based; conditions: in vivo, 24 h; in short: as §1
Kidney [15] = assay: Drug uptake in Sprague-Dawley rat kidney at 1.8 uCi, iv administered as bolus dose after 7 days; assay type: ADME, organism-based; conditions: in vivo, 168 h; in short: as §1
Kidney [16] = assay: Drug uptake in Sprague-Dawley rat kidney at 1.8 uCi, iv administered as bolus dose after 14 days; assay type: ADME, organism-based; conditions: in vivo, 336 h; in short: as §1
Heart [17] = assay: Drug uptake in Sprague-Dawley rat heart at 1.8 uCi, iv administered as bolus dose after 6 hrs; assay type: ADME, organism-based; conditions: in vivo; in short: as §1
Heart [18] = assay: Drug uptake in Sprague-Dawley rat heart at 1.8 uCi, iv administered as bolus dose after 1 day; assay type: ADME, organism-based; conditions: in vivo, 24 h; in short: as §1
Brain [19] = assay: Drug uptake in Sprague-Dawley rat brain at 1.8 uCi, iv administered as bolus dose after 6 hrs; assay type: ADME, organism-based; conditions: in vivo; in short: as §1
Brain [20] = assay: Drug uptake in Sprague-Dawley rat brain at 1.8 uCi, iv administered as bolus dose after 1 day; assay type: ADME, organism-based; conditions: in vivo, 24 h; in short: as §1
Bone [21] = assay: Drug uptake in Sprague-Dawley rat bone at 1.8 uCi, iv administered as bolus dose after 28 days; assay type: ADME, organism-based, Bone element; conditions: in vivo, 672 h; in short: as §1
Liver [22] = assay: Drug uptake in Sprague-Dawley rat liver at 1.8 uCi, iv administered as bolus dose after 28 days; assay type: ADME, organism-based; conditions: in vivo, 672 h; in short: as §1
Spleen [23] = assay: Drug uptake in Sprague-Dawley rat spleen at 1.8 uCi, iv administered as bolus dose after 28 days; assay type: ADME, organism-based; conditions: in vivo, 672 h; in short: as §1
Kidney [24] = assay: Drug uptake in Sprague-Dawley rat kidney at 1.8 uCi, iv administered as bolus dose after 28 days; assay type: ADME, organism-based; conditions: in vivo, 672 h; in short: as §1
Rattus norvegicus [25] = assay: Toxicity in Sprague-Dawley rat assessed as behavioral change at 1.8 uCi, iv administered as bolus dose after 28 dyas; assay type: organism-based; conditions: in vivo
In short: (§2)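 Same dual-label study: female Sprague Dawley rats got one IV tail-vein bolus of [3H] (8.90 µCi) plus [14C] (1.77 µCi) conjugate, total 5.0 mg/kg, in Poloxamer 188/PBS vehicle at pH 8.0. Groups of three were sacrificed up to 28 days after dosing.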

Rattus norvegicus [26] = assay: Toxicity in Sprague-Dawley rat assessed as unusual reaction at 1.8 uCi, iv administered as bolus dose after 28 dyas; assay type: organism-based; conditions: in vivo; in short: as §2

Work on `CCOC(=O)CCCCCCN1C(=O)CC[C@@H]1/C=C/[C@@H](OC(=O)Cc1ccc(COC(=O)N[C@@H](CC(C)C)C(=O)N[C@@H](CCCNC(=N)N)C(=O)Nc2ccc(CO[14C](=O)NCCCC(O)(P(=O)(O)O)P(=O)(O)O)cc2)cc1)C(F)(F)c1ccccc1` yielded a Drug uptake (Bone [1]) of 5.52 %ID, a Drug uptake (Bone [2]) of 4.63 %ID and a Drug uptake (Bone [3]) of 3.51 %ID. For the same compound, the Drug uptake (Bone [4]) was 2.52 %ID, the Drug uptake (Liver [5]) was 7.03 %ID and the Drug uptake (Liver [6]) was 2.5 %ID. The Drug uptake (Liver [7]) was 0.61 %ID, the Drug uptake (Liver [8]) was 0.27 %ID and the Drug uptake (Spleen [9]) was 0.34 %ID. It also gave a Drug uptake (Spleen [10]) of 0.23 %ID, a Drug uptake (Spleen [11]) of 0.086 %ID and a Drug uptake (Spleen [12]) of 0.05 %ID. The Drug uptake (Kidney [13]) was 0.11 %ID, the Drug uptake (Kidney [14]) was 0.047 %ID and the Drug uptake (Kidney [15]) was 0.02 %ID. The Drug uptake (Kidney [16]) was 0.013 %ID, the Drug uptake (Heart [17]) was 0.017 %ID and the Drug uptake (Heart [18]) was 0.009 %ID. It also gave a Drug uptake (Brain [19]) of 0.014 %ID, a Drug uptake (Brain [20]) of 0.012 %ID and a Drug uptake (Bone [21]) of 2.44 %ID. It also gave a Drug uptake (Liver [22]) of 0.1 %ID, a Drug uptake (Spleen [23]) of 0.039 %ID and a Drug uptake (Kidney [24]) of 0.0092 %ID. The Activity (Rattus norvegicus [25]) was “Non-Toxic” and the Activity (Rattus norvegicus [26]) was “Non-Toxic”.

Source: ChEMBL document CHEMBL4038321, “Design, Synthesis, and Pharmacokinetics of a Bone-Targeting Dual-Action Prodrug for the Treatment of Osteoporosis” (J Med Chem, 2017)
